# Cardiac RTF inh = cardiac RTF calcium desensitization; P19429+P45379; IANBD-labeled cardiac RTF, Ca2+ fluorescence; inhibition, % at 7.15 µM; 340,000 tested, 0.12% active; AID 493244;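 active = inhibition above the mean inhibition of all tested compounds plus 3 SD, cut at about 17% in these data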;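 also: assay run at fixed EC70 calcium of 1.6 mM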
# CRFBP-R2 block = CRF-BP/CRF-R2 complex antagonism; AID 588475; HEK293 CRF-R2/CRF-BP, CRF-induced calcium fluorescence; 350,000 tested, 0.59% active; inhibition, % at 11.8 µM;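 active = inhibition of the ligand-induced calcium signal above about 50% at the single tested concentration, limit read from the data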
# DDE Tn7 FP inh = inhibitors of Tn7 peptide binding to human fibrin DD(E); P02675; FP displacement of FITC-Tn7 peptide from fibrin DD(E); 0% = median of compound wells per plate; inhibition, % at 8.3 µM; 370,000 tested, 0.13% active;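 active = inhibition above the mean of compounds falling within the control limits plus 3 SD of them, cut at about 14% in these data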;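 also: 0% = plate median of compound wells and 100% = 10 µM Aha-Tn7 peptide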
# Target sequence (P02675 whole entry, looked up): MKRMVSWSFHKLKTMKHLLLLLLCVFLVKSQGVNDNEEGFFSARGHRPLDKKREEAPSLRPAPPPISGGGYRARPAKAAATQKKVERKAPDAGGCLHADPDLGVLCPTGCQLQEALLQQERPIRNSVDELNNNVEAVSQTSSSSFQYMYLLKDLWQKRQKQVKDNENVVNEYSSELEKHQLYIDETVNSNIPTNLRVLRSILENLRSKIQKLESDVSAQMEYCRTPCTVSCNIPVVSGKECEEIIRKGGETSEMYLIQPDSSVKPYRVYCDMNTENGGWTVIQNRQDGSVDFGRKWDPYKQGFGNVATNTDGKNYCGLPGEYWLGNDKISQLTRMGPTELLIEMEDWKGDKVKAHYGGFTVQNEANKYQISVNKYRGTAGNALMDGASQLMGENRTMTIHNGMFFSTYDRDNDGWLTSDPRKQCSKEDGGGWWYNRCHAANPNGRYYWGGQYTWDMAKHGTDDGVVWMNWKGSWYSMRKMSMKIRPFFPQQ
#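 system = human fibrin DD(E) protein | quantity = DD(E) 2 µM final | medium = Tris/NaCl/CaCl2 buffer, pH 7.8 | also added = labelled Tn7 tracer, 0.1 µM | compound dosing = single point at 8.3 µM | timing = compound with protein 10 min, then 3 h after probe, room temperature | signal = FP measurement | benchmarks = Aha-Tn7 high control | repeats = one replicate per compound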
# CRFBP-R2 agonist = CRF-BP/CRF-R2 complex agonism; HEK293 CRF-R2/CRF-BP, calcium dye fluorescence (FLIPR); percent of saturating CRF peptide response; activation, % at 13.2 µM; 350,000 tested, 0.46% active;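 active = activation of at least 50%, plus an integration ratio under a set limit after plate pattern correction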;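 also: plate controls were neutral control wells without compound for no effect and CRF at EC100 for full effect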
# cardiac RTF act = increases calcium sensitivity of human cardiac regulated thin filaments. IANBD-labeled TnC RTF fluorescence at EC20 calcium; 0% EC20 calcium, 100% full calcium. activation, % at 7.2 µM. 340,000 tested, 0.24% active. AID 493008;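 active = activation above the mean over all tested compounds plus 3 SD, cut at about 30% in these data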;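 also: rise in fluorescence read as greater calcium sensitivity of cardiac thin filaments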
# Tn6 DDE FP = DD(E)-Tn6 binding inhibition, primary FP screen. P02675. Fibrin DD(E) TRITC-Tn6 fluorescence polarization displacement. inhibition, % at 8.3 µM. 370,000 tested, 0.21% active;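 active = inhibition above a per-campaign cutoff: mean of compounds within control limits plus 3 SD, cut at about 15% in these data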;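 also: 0% = median of all compound wells on the plate and 100% = blocking peptide control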
# Numbers without * were called inactive; . = no result given. Compounds with a hit are over-represented: about 1.4% of the library has one in this group of screens.
SMILES,Cardiac RTF inh,CRFBP-R2 block,DDE Tn7 FP inh,CRFBP-R2 agonist,cardiac RTF act,Tn6 DDE FP
CCCOc1ccc(C(=O)NC(=S)NNC(=O)c2c(-c3ccccc3)noc2C)cc1,5.6,-15.0,6.0,145.2*,-1.2,2.2
NC(=O)c1ccc2nc(-c3ccccc3)c(-c3ccccc3)nc2c1,4.2,52.2*,-1.2,-1.2,-0.1,-0.5
Cc1ccccc1CCNC(=O)CCn1nc(C)c2c(C)n(-c3ccccc3)nc2c1=O,-8.6,-3.5,-1.7,0.7,-1.3,0.4
CC(=O)Nc1ccc(NS(=O)(=O)c2ccccc2)cc1,-3.8,-1.7,0.1,0.3,3.0,4.8
COc1ccc(CNC(=O)C2(c3ccc(Cl)cc3)CC2)cc1,-33.0,60.9*,-2.3,0.9,-5.5,8.8
Cc1nnc(SCc2ccc(F)cc2Cl)s1,-8.7,18.6,4.7,-4.5,6.7,-1.4
CCCc1cc(=O)[nH]c(SCC(=O)c2ccc3c(c2)OCCO3)n1,-0.4,24.6,7.8,5.9,0.2,2.5
CCN(CC)c1ccc(C=Nc2ccc(N(C)C)cc2)c(O)c1,13.0,-60.5,-1.4,50.7*,1.5,6.7
C=CCN1[C@H](C)COc2cccc(F)c2S1(=O)=O,.,.,0.6,.,.,2.1
O=[N+]([O-])c1cccc2[nH]c(CNc3nc(N4CCOCC4)nc4c3ncn4-c3ccsc3)nc12,.,.,2.1,.,.,-1.6
COc1ccc(CNC(=O)c2sc(=S)n(-c3ccc(OC)cc3)c2N)cc1,2.7,66.5*,.,-0.9,-2.4,.
COC(=O)C(F)(F)Sc1c(C)[nH]c2ccccc12,-3.6,51.8*,6.7,-0.4,3.5,1.3
Cc1cc[n+](-c2[nH]c(=O)sc2/C=N/N=C(\[O-])c2ccncc2)cc1C,0.0,-13.2,1.0,8.0,-6.3,-7.7
COc1ccc(C=Nn2c(-c3n[nH]c4c3CCC4)n[nH]c2=S)cc1OCc1ccccc1,.,.,-3.0,.,.,-0.7
COc1ccc(OC)c(S(=O)(=O)N2CCCCC2C(=O)N2CCN(CCO)CC2)c1 (stereo not given),.,.,-1.9,.,.,2.3
O=C(c1ccco1)N1CCC(Oc2cccnc2)CC1,.,.,7.9,.,.,-1.2
O=C(O)C(Cc1ccccc1)Nc1ccc([N+](=O)[O-])cc1[N+](=O)[O-] (stereo not given),0.8,53.2*,-1.4,3.5,3.0,4.3
N#Cc1ccc(-c2nc3ccc(Br)cc3c(=O)n2O)cc1,0.9,-5.1,3.5,0.8,-0.1,-3.7
N#CCC[C@@H]1CC[C@]2(CCCN(C(=O)C3CCCC3)C2)O1,.,.,-0.3,.,.,-1.1
Cc1ccc(-n2[nH]c(C)c(/C=N/Nc3ccc([N+](=O)[O-])cc3[N+](=O)[O-])c2=O)cc1C,-1.2,85.2*,1.8,31.3,-5.9,-3.4
COc1cc(/C=C2\SC(c3ccc(C)cc3)=NC2=O)ccc1O,-11.2,-120.0,-10.4,50.2*,2.4,1.6
O=C(C1CCN(c2ncnc3c2sc2cccc(F)c23)CC1)N1CCN(Cc2ccc(F)cc2)CC1,.,.,7.7,.,.,2.2
Cc1cc(C)nc(/N=C(\N)Nc2cccc(OCc3ccccc3)c2)n1,4.7,-47.1,4.6,107.7*,-8.0,0.6
C=CCN1C(c2ccc(Br)cc2)=CS/C1=C(\C#N)c1nnc(N2CCOCC2)n1-c1ccccc1,-5.3,13.6,-0.7,-2.0,2.6,-9.5
Cc1cccc(CNC(=S)OC2CCC23CCC(c2ccccc2)CC3)c1 (stereo not given),.,.,1.4,.,.,0.8
SMILES,Cardiac RTF inh,CRFBP-R2 block,DDE Tn7 FP inh,CRFBP-R2 agonist,cardiac RTF act,Tn6 DDE FP
CC(C)(C)OC(=O)N[C@H]1C=C[C@@H](CC(=O)OCC(F)(F)F)C1,.,.,-6.3,.,.,1.6
C/C(=N\Nc1ncnc2sc(C)c(C)c12)c1ccccn1,-15.0,-139.1,-3.2,64.0*,-1.6,-1.9
CCOC(=O)CNC(=O)CSc1nc2ccccc2c(=O)n1-c1ccc(Cl)cc1,.,.,3.8,.,.,5.7
CCOC(=O)C(C(=O)OCC)c1cc(Br)c2noc3c2c1C(=O)c1ccccc1-3,-145.0,22.6,9.6,5.7,96.0*,4.7
CC1CCC/C(=C\Nc2ccc3c(c2)OCO3)C1=O (stereo not given),-2.5,12.0,3.7,1.4,0.1,11.4
COc1ccc(C(=O)c2sc3nc(-c4ccccc4)ccc3c2N)cc1,-50.4,-126.2,.,82.9*,18.6,.
O=C(Nc1cc(S(=O)(=O)N2CCCCC2)ccc1N1CCCCC1)C1CC1,-0.4,103.3*,-0.9,1.3,-1.0,5.1
O=C(O)c1ccc(NC(=O)c2ccc3c(c2)C(=O)N(c2ccccc2)C3=O)cc1,-4.0,5.5,0.6,7.3,5.5,0.1
O=c1oc2ccccc2cc1-c1csc(Cc2nc(-c3ccc(Cl)cc3)cs2)n1,-3.1,-7.3,7.0,9.5,0.6,-13.2
COc1cccc(/C(O)=C/c2nc3ccc(C(=O)NCCc4ccc(Cl)cc4)cc3[nH]c2=O)c1,-2.7,-244.2,-6.9,140.1*,99.4*,2.0
COCCCN1C(=O)[C@H](CC(=O)NCCCCc2ccccc2)[C@]2(C(=O)OC)CCCCC=C12,.,.,-1.0,.,.,-1.3
CCc1ccc(OCCNC(=O)c2ccccc2SCc2ccccc2)cc1,-4.5,3.4,-1.4,5.7,1.8,-8.2
Cc1ccc(-n2c(COc3ccccc3)nnc2SCC(=O)Nc2ccccc2-c2ccccc2)cc1,.,.,5.9,.,.,-2.2
COc1ccc(NC(=O)/C(Cl)=C(/Cl)S(=O)Cc2ccc(Cl)cc2)cn1 (stereo not given),-4.8,-52.8,-3.3,88.3*,-3.0,3.7
CCCC[C@H]1C2CC(OC(=O)Nc3ccc(Br)cc3)C(C2)[C@H]2CCCCN21 (stereo not given in full),.,.,2.4,.,.,-8.0
c1ccc(C2CN3CCSC3=N2)cc1 (stereo not given),5.9,89.1*,4.1,-2.4,11.1,3.4
CC(C)(C)c1ccc(C(=O)N2CCC2(C)C(=O)NCc2cccs2)cc1 (stereo not given),.,.,2.9,.,.,4.8
CC1=C(C(=O)OC(C)(C)C)C(c2cccc3ccccc23)NC(=O)N1 (stereo not given),-4.8,65.4*,-3.2,0.1,-0.4,-0.7
COc1ccc(OC)c2c1sc(=NC(=O)C1COc3ccccc3O1)n2C (stereo not given),1.6,82.5*,-3.8,4.6,-1.7,3.2
N#C/C(=N\Nc1cccc([N+](=O)[O-])c1)C(=O)c1ccc(Br)cc1,-5.8,51.7*,1.6,21.7,-7.6,-0.1
Cc1[nH]n(CCC#N)c(=O)c1CC(=O)N1CCN(c2ccccc2)CC1,5.1,59.8*,-3.1,1.3,1.9,-4.8
Cc1cc[n+](-c2[nH]c(=O)sc2/C=N/N=C(\[O-])c2ccccc2)cc1C,-60.4,-26.5,11.7,27.2,55.0*,0.2

# Assay outcomes from PubChem.
